From ChEMBL document CHEMBL4665761, “Optimizing the Benefit/Risk of Acetyl-CoA Carboxylase Inhibitors through Liver Targeting” (J Med Chem, 2020)
In brackets after ≈: the same amount, converted by molar mass.

Tests used:
[1] = target: Solute carrier family 22 member 2 (Homo sapiens, UniProt O15244); assay: Inhibition of human SLC22A2 expressed in HEK293 cells in presence of para-aminohippuric acid/metformin; assay type: cell-based
Acetyl-CoA carboxylase 1 = Acetyl-CoA carboxylase 1 (Homo sapiens, UniProt Q13085); assay: Uncompetitive inhibition of human ACC1 incubated for 15 mins in presence of ATP by Line weaver-Burk plot analysis
How it was run: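 Radioenzymatic assay with purified ACC isozymes, measuring [14C]-bicarbonate incorporation into [14C]-malonyl-CoA. Mode of inhibition taken from substrate concentration-dependence experiments varying ATP or carbonate. IC50 dose-response run at saturating ATP.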

[2] = Thermodynamic solubility of the compound at pH 1.2 after 24 hrs; assay type: physicochemical; conditions: buffer, read-out: Therm_solubility
Cytochrome P450 3A4 = Cytochrome P450 3A4 (Homo sapiens, UniProt P08684); assay: inhibition of CYP3A4 in human liver microsomes; assay type: ADME
Sequence of Cytochrome P450 3A4 (P08684 whole entry): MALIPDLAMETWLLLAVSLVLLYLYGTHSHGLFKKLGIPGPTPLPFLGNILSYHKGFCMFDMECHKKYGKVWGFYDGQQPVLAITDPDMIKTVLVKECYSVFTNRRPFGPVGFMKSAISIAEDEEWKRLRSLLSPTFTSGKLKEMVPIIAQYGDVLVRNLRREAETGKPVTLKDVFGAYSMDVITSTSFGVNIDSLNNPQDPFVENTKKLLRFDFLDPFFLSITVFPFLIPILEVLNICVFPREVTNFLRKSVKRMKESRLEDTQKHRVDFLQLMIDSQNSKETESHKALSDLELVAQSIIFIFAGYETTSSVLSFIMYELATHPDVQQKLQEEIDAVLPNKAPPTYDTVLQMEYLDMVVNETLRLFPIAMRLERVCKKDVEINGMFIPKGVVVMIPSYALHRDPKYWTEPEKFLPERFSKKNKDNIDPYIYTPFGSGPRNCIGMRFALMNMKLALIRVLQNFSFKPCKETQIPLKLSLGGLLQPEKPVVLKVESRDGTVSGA

[3] = Drug uptake in Wistar-Hannover rat liver at 10 mg/kg, po after 6 hrs by LC/MS-MS analysis; assay type: ADME, organism-based; conditions: read-out: Drug uptake
How it was run: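 Male Wistar-Hannover rats, n = 2 or 3, given an oral suspension in 0.5% methyl cellulose with 0.1% Tween 80; one compound was dosed as the HCl salt. Total plasma and liver concentrations were measured 6 h post-dose. Kp = liver/plasma total concentration. Kpu,u uses fu values from equilibrium dialysis.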

[4] = target: Voltage-gated inwardly rectifying potassium channel KCNH2 (Homo sapiens, UniProt Q12809); assay: Inhibition of human ERG at 100 uM
Sequence of Voltage-gated inwardly rectifying potassium channel KCNH2 (Q12809 whole entry): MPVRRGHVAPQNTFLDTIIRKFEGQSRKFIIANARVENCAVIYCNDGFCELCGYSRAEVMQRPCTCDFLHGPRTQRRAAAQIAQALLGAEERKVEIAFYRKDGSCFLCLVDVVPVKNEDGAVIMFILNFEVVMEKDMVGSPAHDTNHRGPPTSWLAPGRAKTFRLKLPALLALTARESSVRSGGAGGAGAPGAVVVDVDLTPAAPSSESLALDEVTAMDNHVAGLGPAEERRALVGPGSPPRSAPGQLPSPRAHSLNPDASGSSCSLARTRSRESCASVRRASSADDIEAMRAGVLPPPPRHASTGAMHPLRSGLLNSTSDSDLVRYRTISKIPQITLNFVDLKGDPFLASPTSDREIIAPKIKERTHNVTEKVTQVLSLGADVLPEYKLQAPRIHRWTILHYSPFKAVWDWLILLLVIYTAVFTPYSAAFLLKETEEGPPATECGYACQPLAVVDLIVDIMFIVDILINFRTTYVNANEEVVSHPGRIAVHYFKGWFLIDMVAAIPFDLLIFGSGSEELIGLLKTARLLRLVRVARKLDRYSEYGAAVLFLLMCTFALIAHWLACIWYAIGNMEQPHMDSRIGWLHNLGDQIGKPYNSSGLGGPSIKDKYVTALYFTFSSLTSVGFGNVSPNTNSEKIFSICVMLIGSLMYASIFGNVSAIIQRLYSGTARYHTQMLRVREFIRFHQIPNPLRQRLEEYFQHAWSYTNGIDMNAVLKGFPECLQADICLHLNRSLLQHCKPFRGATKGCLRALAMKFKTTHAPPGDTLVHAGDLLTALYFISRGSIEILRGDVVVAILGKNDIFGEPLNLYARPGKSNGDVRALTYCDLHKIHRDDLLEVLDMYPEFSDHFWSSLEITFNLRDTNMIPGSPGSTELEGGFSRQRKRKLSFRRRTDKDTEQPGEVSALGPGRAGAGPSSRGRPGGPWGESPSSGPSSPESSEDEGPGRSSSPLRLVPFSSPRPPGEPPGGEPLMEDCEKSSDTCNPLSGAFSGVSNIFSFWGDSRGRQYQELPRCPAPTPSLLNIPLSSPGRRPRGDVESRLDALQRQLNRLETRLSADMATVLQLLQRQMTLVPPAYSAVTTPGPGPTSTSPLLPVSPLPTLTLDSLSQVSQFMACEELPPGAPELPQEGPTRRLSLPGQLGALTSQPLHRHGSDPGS

TK6 = assay: Genotoxicity in human TK6 cells in presence of (aroclor-induced rat liver S9 fraction/NADPH by micronucleus test; assay type: toxicity, cell-based
How it was run: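 In vitro micronucleus assay in Chinese hamster ovary or TK6 cells, run with and without metabolic activation by aroclor-induced rat liver S9 fraction plus NADPH.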

[5] = Genotoxicity in Salmonella typhimurium TA1537 by Ames test; assay type: toxicity; conditions: salmonella enterica subsp. enterica serovar typhimurium
How it was run: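 Ames test in Salmonella strains TA98, TA100, TA1535 and TA1537, run with and without aroclor-induced rat liver S9 plus NADPH.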

[6] = Inhibition of DNL in Sprague-Dawley rat assessed as reduction in DNL level in lung at 300 mg/kg, po pretreated with 1 hr followed by [14C]-acetate treatment and measured after 1 hr relative to control; assay type: functional; conditions: time 2 hrs
How it was run: (§1)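 Sprague-Dawley rats given single oral doses of 0.03–300 mg/kg in 0.5% methyl cellulose vehicle, n = 16 per dose. Read-out is incorporation of 14C-acetate into lipids in liver, bone marrow and lung, measured at 2 h post-dose relative to vehicle. Data are mean ± SEM. EC50 is reported with a 95% confidence interval.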

[7] = target: Organic anion transporter 3 (Homo sapiens, UniProt Q8TCC7); assay: Inhibition of human SLC22A8 expressed in HEK293 cells in presence of para-aminohippuric acid/metformin; assay type: cell-based
Sequence of Organic anion transporter 3 (Q8TCC7 whole entry): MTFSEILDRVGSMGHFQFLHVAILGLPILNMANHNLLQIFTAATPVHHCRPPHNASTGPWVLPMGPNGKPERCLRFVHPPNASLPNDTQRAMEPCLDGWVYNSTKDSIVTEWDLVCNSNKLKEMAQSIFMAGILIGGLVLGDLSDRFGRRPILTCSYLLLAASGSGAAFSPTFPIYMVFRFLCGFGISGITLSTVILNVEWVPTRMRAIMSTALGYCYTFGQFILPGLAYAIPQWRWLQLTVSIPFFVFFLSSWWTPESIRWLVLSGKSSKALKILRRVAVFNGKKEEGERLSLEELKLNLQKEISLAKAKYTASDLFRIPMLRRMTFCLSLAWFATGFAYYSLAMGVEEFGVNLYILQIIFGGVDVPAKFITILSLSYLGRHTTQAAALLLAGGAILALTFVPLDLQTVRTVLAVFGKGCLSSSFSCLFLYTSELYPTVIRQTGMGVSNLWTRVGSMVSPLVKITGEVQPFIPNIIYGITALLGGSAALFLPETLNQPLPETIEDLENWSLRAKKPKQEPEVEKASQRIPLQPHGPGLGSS

Rattus norvegicus = assay: Effect on triglyceride accumulation in Sprague-Dawley rat high fat dietary model at 1 mg/kg, po assessed as reduction in triglyceride level after 42 days by XPT clinical analyzer; assay type: functional; design: scale not given: the % may be the effect or the level left; conditions: time 42 day
How it was run: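 High-fat-diet-fed Sprague-Dawley rats dosed orally for 42 days, with chow-fed and vehicle controls, n = 10 per group. Read-out is hepatic triglyceride, reported as mean ± SEM.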

NTCP = NTCP (Homo sapiens, UniProt Q14973); assay: Substrate activity at human NTCP stably expressed in HEK293 cells assessed as ratio of total to passive cellular uptake at 1 uM incubated for 0.5 to 4 mins by LC/MS-MS analysis; assay type: cell-based; conditions: HEK293 cells stably expressing human NTCP, time 0.5-4 min
Sequence of NTCP (Q14973 whole entry): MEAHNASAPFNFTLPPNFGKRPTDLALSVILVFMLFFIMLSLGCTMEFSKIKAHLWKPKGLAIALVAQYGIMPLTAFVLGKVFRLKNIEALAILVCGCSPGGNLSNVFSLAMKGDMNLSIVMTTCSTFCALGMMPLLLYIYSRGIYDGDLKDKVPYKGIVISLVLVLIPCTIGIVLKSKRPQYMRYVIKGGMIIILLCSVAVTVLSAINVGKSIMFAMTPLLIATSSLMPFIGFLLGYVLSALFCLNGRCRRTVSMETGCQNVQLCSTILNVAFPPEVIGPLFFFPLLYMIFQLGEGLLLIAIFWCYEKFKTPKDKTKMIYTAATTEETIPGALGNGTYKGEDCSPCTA
How it was run: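 HEK293 cells stably transfected with the transporter, plus wild-type cells, grown to confluence in DMEM with 10% heat-inactivated FBS and 5 µg/mL blasticidin. Washed with HBSS/20 mM HEPES, pH 7.4, then incubated with compound at 37 °C for 0.5–4.0 min. Cells washed ice-cold, lysed in MeOH for LC-MS/MS, uptake normalized to BCA protein. Ratio = transfected/wild-type uptake, averaged over time points.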

[8] = Inhibition of DNL in Sprague-Dawley rat assessed as reduction in DNL level in liver at 300 mg/kg, po pretreated with one hr followed by [14C]-acetate treatment and measured after 1 hr relative to control; assay type: functional; how it was run: as §1
[9] = Clearance in cynomolgus monkey plasma at 1 mg/kg, iv and measured up to 72 hrs by LC/MS-MS analysis; assay type: ADME, organism-based, Macaca fascicularis
How it was run: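 Cynomolgus monkeys dosed 1 mg/kg IV as the tris salt in 2% N-methylpyrrolidone/98% sulfobutylether-β-cyclodextrin (12.5%) in 50 mM TRIS, pH 8.0, or PO as the tris salt. Plasma was analysed by LC-MS/MS, n = 2. CL = IV dose/AUC; Vss = dose/(AUC × elimination rate constant); Cmax taken from observed data.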

[10] = Toxicity in cynomolgus monkey assessed as reduction in platelet count at >= 30 mg/kg, po after 14 days; assay type: organism-based, Macaca fascicularis; conditions: in vivo
[11] = Oral bioavailability in Wistar-Hannover rat plasma at 4 mg/kg and measured up to 24 hrs by LC/MS-MS analysis; assay type: ADME, organism-based
How it was run: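 Plasma concentration–time data, n = 2, averaged. Cmax and Tmax read directly from the data. AUC0–24 by the linear trapezoidal rule. F calculated as dose-normalized AUC PO/IV.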

[12] = AUC (0 to 24 hrs) in Wistar-Hannover rat plasma at 4 mg/kg, po and measured up to 24 hrs by LC/MS-MS analysis; assay type: ADME, organism-based; design: route oral, dose 4 mg/kg, time <=24
How it was run: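 Male Wistar-Hannover rats (240–350 g), housed singly after 1 week of acclimation, were dosed orally. AUC0–24 came from plasma concentration–time data by the linear trapezoidal rule, averaged for n = 2. Lower detection limit was 1 ng/mL.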

Sequence of Solute carrier family 22 member 2 (O15244 whole entry): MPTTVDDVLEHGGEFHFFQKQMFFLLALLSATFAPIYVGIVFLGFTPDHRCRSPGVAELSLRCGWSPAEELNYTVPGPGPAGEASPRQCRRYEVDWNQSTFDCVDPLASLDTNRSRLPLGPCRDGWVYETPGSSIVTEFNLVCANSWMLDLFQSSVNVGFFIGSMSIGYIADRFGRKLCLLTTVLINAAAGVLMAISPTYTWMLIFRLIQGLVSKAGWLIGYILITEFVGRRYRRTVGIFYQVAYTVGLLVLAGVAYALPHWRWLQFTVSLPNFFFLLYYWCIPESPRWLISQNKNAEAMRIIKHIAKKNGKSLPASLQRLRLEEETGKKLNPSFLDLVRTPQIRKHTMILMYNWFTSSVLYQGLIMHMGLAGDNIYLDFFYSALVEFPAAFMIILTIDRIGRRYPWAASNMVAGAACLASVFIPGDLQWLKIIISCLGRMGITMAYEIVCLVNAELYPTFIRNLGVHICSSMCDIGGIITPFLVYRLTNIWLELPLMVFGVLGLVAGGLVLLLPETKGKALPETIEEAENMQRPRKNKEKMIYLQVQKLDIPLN

| IC50 [1] | IC50 (Acetyl-CoA carboxylase 1) | solubility thermodynamic at 24 h [2] | IC50 (Cytochrome P450 3A4) | concentration at 6 h [3] | IC50 [7] | uptake ratio at 1 µM (NTCP) | clearance [9] | bioavailability [11] | AUC(0-t) [12] | Structure (SMILES) | inhibition (INH) [4] | Activity (TK6) | Activity [5] | inhibition in vivo at 300 mg/kg [6] | Activity (Rattus norvegicus) | inhibition in vivo at 300 mg/kg [8] | Activity [10] |
| --- | --- | --- | --- | --- | --- | --- | --- | --- | --- | --- | --- | --- | --- | --- | --- | --- | --- |
| > 30 µM | 0.0124 µM | 8 µM (≈ 4.02 µg/mL) | > 50 µM | 24600 ng/mL | > 30 µM | 3.2 | 1.3 mL/min/kg | – | – | COc1cc(C(=O)N2CCC3(CC2)CC(=O)c2c(cnn2C(C)C)C3)cc(-c2ccc(C(=O)O)cc2)n1 [CLESACOSTAT] | Not Active | Non-Toxic | Non-Toxic | 29% | 30% | 82% | Toxic |
| – | – | – | – | – | – | – | – | 27% | 322 ng·h/mL | COc1cc(C(=O)N2CCC3(CC2)CC(=O)c2nn(C(C)(C)C)cc2O3)cc(-c2ccc(C(=O)O)cc2)n1 | – | – | – | – | – | – | – |
